FGF22 binding – FGF22 (human) thermal shift binding | AID 651658 | 1.5% of 340,000 active | Q9HCT0 | recombinant FGF22 thermal shift, SYPRO orange fluorescence; percent of sucrose octasulfate shift, DMSO zero | activity (Tm shift, normalised), % at 9.99 µM;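 active means mean Tm shift, scaled 0 neutral to 100 positive control, at about 1.3% or above, every replicate too, limit read from the data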
miR122 inh – blocks miR-122 activity in Huh7 sensor cells; Huh7 miR-122 Renilla luciferase sensor, 48 h; neutral wells = 0, positive control = 100; activation (reporter increase), % at 12.5 µM; 0.3% of 340,000 active; AID 602342;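 active means mean replicate activation score at least 90 and every replicate individually at or above 90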;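 further: higher luciferase means less miR-122 activity so hits act as miR-122 inhibitors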
NR2E3 ag-1 – human photoreceptor-specific nuclear receptor agonism; Q9Y5X4; 0.35% of 360,000 active; CHO-S Gal4-NCOR/VP16-NR2E3 two-hybrid, luciferase; inhibition of corepressor binding, % at 3.98 µM;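 active means inhibition above the mean of all tested compounds plus 3 SD, cut at about 70% in these data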;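 further: 0% = DMSO with NR2E3 transfected cells and 100% = cells lacking NR2E3 construct; higher means lower luciferase signal from less NR2E3 corepressor binding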
Target sequence (Q9Y5X4 whole entry, looked up, the tested form may be a part): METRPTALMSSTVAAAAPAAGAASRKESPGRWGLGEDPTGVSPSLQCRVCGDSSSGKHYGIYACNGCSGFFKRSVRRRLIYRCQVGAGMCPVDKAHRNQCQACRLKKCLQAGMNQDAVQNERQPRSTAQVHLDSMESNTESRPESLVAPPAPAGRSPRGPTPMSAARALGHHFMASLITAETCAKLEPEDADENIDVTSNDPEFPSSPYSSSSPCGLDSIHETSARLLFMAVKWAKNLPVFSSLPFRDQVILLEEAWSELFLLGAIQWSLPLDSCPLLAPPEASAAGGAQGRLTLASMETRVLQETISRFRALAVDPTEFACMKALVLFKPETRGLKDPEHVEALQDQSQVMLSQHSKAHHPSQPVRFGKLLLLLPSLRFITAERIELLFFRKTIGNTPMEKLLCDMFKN
Jurkat NFkB inh – lowers PMA/ionomycin-induced NF-kB signal in Jurkat cells; AID 435003; 0.53% of 330,000 active; PMA/ionomycin-induced NF-kB luciferase reporter, luminescence; inhibition, % at 4 µM; in the data active means inhibition above about 50%
697 NFkB inh – inhibitors of the PMA/ionomycin-induced NF-kB reporter in 697 B cells. 697 B-cell NF-kB luciferase reporter, 16 h. 0.33% of 330,000 active. inhibition, % at 4 µM; in the data active means inhibition above about 35%
NR2E3 ag-2 – agonists of human nuclear receptor NR2E3 | inhibition of corepressor binding, % at 4.78 µM | GST-NR2E3/biotin-RetCOR TR-FRET, 1536-well | 0.12% of 320,000 active | Q9Y5X4 | AID 2300;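 active means percent inhibition above the cutoff of mean plus 3 SD of all tested compounds, set per screening campaign, cut at about 20% in these data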;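 further: 0% = DMSO wells and 100% = biotin wells as full block of FRET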
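Material – GST-tagged NR2E3 plus biotinylated RetCOR corepressor · Quantity – NR2E3 fusion 1.35 nM · Times – 5 h incubation at 4 °C · Medium – pH 7.5 Tris-based buffer · Technique – TR-FRET, Eu(K)-anti-GST donor, streptavidin-D2 acceptor, ex 340, em 617/671 nm · Benchmarks – high control biotin, low control 0.6% DMSO · Format – 1536-well plates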
697 NFkB conf – lowers PMA/ionomycin-induced NF-kB signal in 697 B cells; 35% of 2,000 active; inhibition, % at 4 µM; AID 449746; shares compounds with 697 NFkB inh; 697 B-cell NF-kB luciferase, 16 h; in the data active means inhibition mostly above about 28%, no sharp cut-off; inactive means mostly below about 22%
NR2E3 ag conf – confirmation of human NR2E3 agonists; shares compounds with NR2E3 ag-1; CHO-S mammalian two-hybrid NR2E3-NCOR, luciferase luminescence; inhibition, % at 3.98 µM; 51% of 2,300 active; AID 624378;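 active means average inhibition above a cutoff equal to the mean inhibition of all tested compounds plus one SD, cut at about 70% in these data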;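 further: 0% = DMSO in NR2E3 cells and 100% = DMSO in cells lacking NR2E3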
GAL4-VP16 luc – GAL4-VP16 reporter inhibition in NR2E3 agonist counterscreen | shares compounds with NR2E3 ag-1 | inhibition, % at 3.98 µM | CHO-S GAL4-VP16 luciferase reporter, luminescence | AID 624379 | 29% of 2,300 active;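 active means mean inhibition above a cutoff equal to the average over all tested compounds plus one standard deviation, cut at about 70% in these data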;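 further: luciferase from a UAS reporter driven by GAL4-VP16 transactivation; 0% = DMSO with VP16-transfected cells and 100% = DMSO with cells lacking VP16; higher means less reporter light so more repression of VP16 activity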
Numbers without * were called inactive; i = inactive; x = no result shown; [ ] = remark or other dose. Rows were chosen to be rich in hits. Some 2.2% of all compounds tested hit in one or more screens of this group.

SMILES | FGF22 binding | miR122 inh | NR2E3 ag-1 | Jurkat NFkB inh | 697 NFkB inh | NR2E3 ag-2 | 697 NFkB conf | others
COC(=O)[C@@H]1[C@@H](CO)[C@@H]2Cn3c(cccc3=O)[C@H]1N2C(=O)C1CCCC1 | -0.6 | 8.9[16.7 µM] | x | x | x | x | x
COC(=O)[C@@H]1[C@@H](CO)[C@@H]2Cn3c(ccc(-c4ccccc4F)c3=O)[C@H]1N2 | 0.2 | x | x | x | x | x | x
CN(C)c1ccc(/C=C/[N+](=O)[O-])cc1 | 0.0 | x | -14.4 | -32.0 | 2.8 | -3.0 | x
C[C@]12CC[C@H]3C(CCC4(O)CC(O)CC[C@]34C=O)C1=CC[C@H]2c1ccc(=O)oc1 (stereo partly drawn) | -0.1 | 9.0 | -43.2 | 26.1 | i | -0.3 | i
Cc1cc(OCC(=O)N2CCC(C(N)=O)CC2)c2c3c(c(=O)oc2c1)CCCC3 | 0.0 | -1.0 | -5.3 | -8.3 | 41.6* | 1.8 | 29.7*
C=C1C(=O)[C@@]23C[C@H]4[C@@H]5[C@@]6(C)CCC[C@@]57[C@@H]2[C@@H](O)[C@@H]1C[C@H]3[C@H]7N4C6 | -0.2 | 0.7 | -48.0 | 47.3 | 44.2* | 0.6 | 37.4*
CN(C)C(=O)Oc1ccc(Cl)c2ccccc12 | x | -3.8 | -10.9 | 8.8 | 0.1 | -0.2 | x
C=CCn1c(O)c(C(C)=NC(C)c2ccccc2)c(=O)[nH]c1=O (stereo not drawn) | 0.1 | 2.9 | -47.6 | -1.9 | 41.1* | 2.5 | 30.1*
CCn1c(=O)cc(SCC(=O)N2CCC3(CC2)OCCO3)c2ccccc21 | x | x | 17.7 | 13.1 | 62.0* | -6.2 | 39.6*
Cc1nc2cc(-c3ccccc3)nn2c(C)c1CCC(=O)N1CCC2(CC1)OCCO2 | x | 21.3 | 25.2 | 13.5 | 42.7* | 0.6 | 45.6*
N#Cc1ccc(-c2ccc([C@@H]3[C@H](CO)N4CCCCN(C(=O)Cc5ccccc5)C[C@@H]34)cc2)cc1 | -0.5 | 8.2[16.7 µM] | x | x | x | x | x
Nc1ccc(CC(N)c2csc(Nc3ncccn3)n2)cc1 (stereo not drawn) | -0.3 | x | -33.3 | x | x | x | x
O=C(Nc1ccc(OC(=O)N2CCCCC2)cc1)N1CCOCC1 | -0.2 | -3.5 | 35.7 | 2.7 | 57.9* | 0.5 | 0.5
C/C(=C\c1ccc(N(C)C)cc1)[N+](=O)[O-] | -0.1 | 2.6 | 2.8 | 19.4 | 38.1* | 0.6 | 12.1
COC(=O)C1=C(c2ccc(-c3ccccc3)c(F)c2)C[C@@H]2CC[C@H]1N2C(=O)N1CCCC1 | 0.1 | -5.9 | 70.6* | 22.2 | 46.3* | 1.9 | 61.9* | NR2E3 ag conf=53.7;GAL4-VP16 luc=56.2
CCOC(=O)C(O)(c1ccc(N(C)C(=O)COc2ccccc2)cc1)C(F)(F)F (stereo not drawn) | x | -0.1 | -2.5 | -14.5 | -13.4 | -1.3 | x
CC1CN(c2ccc([N+](=O)[O-])c3cccnc23)CC(C)N1 (stereo not drawn) | x | 6.1 | -1.9 | -16.0 | -274.7 | 1.8 | -61.8
C[C@H]1CCC[C@@H](O)CCC/C=C/c2cc(O)cc(O)c2C(=O)O1 | x | 2.0 | 24.7 | 10.0 | 42.7* | 2.8 | 12.7
O=C(Cc1ccccn1)N1CCCCN2[C@@H](CO)[C@H](c3ccc(C#Cc4ccccc4)cc3)[C@@H]2C1 | 0.0 | -4.5[16.7 µM] | x | x | x | x | x
C=CCN(CC=C)Cc1c[nH]c2ccccc12 | 0.5 | x | x | 12.8 | -12.4 | 1.8 | x
Fc1ccccc1CN1Cc2ccccc2-n2nncc2C1 | 0.1 | 3.2 | -45.2 | x | x | x | x

From PubChem BioAssay
